Test results taken from ChEMBL document CHEMBL1629439, “High-throughput identification of antibacterials against methicillin-resistant Staphylococcus aureus (MRSA) and the transglycosylase” (Bioorg Med Chem, 2010).
Converted amounts (≈) assume the structure as drawn.

What was measured:
[1] = tested on: Staphylococcus aureus; experiment: Antimicrobial activity against Staphylococcus aureus ATCC 29213 after 18 to 24 hrs by alamar blue assay
[2] = tested on: Mycolicibacterium smegmatis; experiment: Antimicrobial activity against Mycobacterium smegmatis BCRC 11565 after 18 to 24 hrs by alamar blue assay; assay type: functional; settings: Mycolicibacterium smegmatis, BCRC 11565; read-out: MIC
Summary of the method: (§1)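 Broth microdilution per NCCLS in Mueller-Hinton broth, 8-point twofold dilutions, 384-well format. Exponential-phase cells at 5 × 10^5 cells/ml incubated with compound 18–24 h at 37 °C, then 20% Alamar blue added and fluorescence read. MIC90 taken as the lowest concentration preventing at least 90% bacterial growth.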

[3] = tested on: Staphylococcus aureus; experiment: Antimicrobial activity against oxacillin- and methicillin-resistant Staphylococcus aureus isolate Sa-OXA-R2 after 18 to 24 hrs by alamar blue assay; assay type: functional
Summary of the method: (§2)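 Broth microdilution per NCCLS standard, Mueller-Hinton broth, 8-point twofold dilutions; exponentially growing cells at 5 10^5 cells/ml with compound, 18–24 h at 37 C; 20% Alamar blue added, fluorescence read; MIC90 taken as lowest concentration preventing at least 90% growth.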

[4] = tested on: Serratia marcescens; experiment: Antimicrobial activity against Serratia marcescens ATCC 14756 after 18 to 24 hrs by alamar blue assay; assay type: functional; settings: Serratia marcescens, ATCC 14756; read-out: MIC
Summary of the method: as §1

[5] = tested on: Escherichia coli; experiment: Antimicrobial activity against Escherichia coli ATCC […] after 18 to 24 hrs by alamar blue assay; assay type: functional; settings: Escherichia coli; read-out: MIC
Summary of the method: as §1

[6] = tested on: Staphylococcus aureus; experiment: Antimicrobial activity against methicillin-resistant Staphylococcus aureus ATCC 33592 after 18 to 24 hrs by alamar blue assay; assay type: functional; settings: Staphylococcus aureus, ATCC 33592; read-out: MIC
Summary of the method: as §2

[7] = tested on: Bacillus subtilis; experiment: Antimicrobial activity against Bacillus subtilis ATCC 23857 after 18 to 24 hrs by alamar blue assay; assay type: functional
Summary of the method: as §1

[8] = tested on: Acinetobacter baumannii; experiment: Antimicrobial activity against Acinetobacter baumannii ATCC 49139 after 18 to 24 hrs by alamar blue assay; assay type: functional; settings: Acinetobacter baumannii, ATCC 49139; read-out: MIC
Summary of the method: as §1

[9] = tested on: Staphylococcus aureus; experiment: Antimicrobial activity against methicillin-resistant Staphylococcus aureus isolate NTUH4722 after 18 to 24 hrs by alamar blue assay; assay type: functional
Summary of the method: as §2

[10] = tested on: Pseudomonas aeruginosa; experiment: Antimicrobial activity against Pseudomonas aeruginosa ATCC 25619 after 18 to 24 hrs by alamar blue assay; assay type: functional; settings: Pseudomonas aeruginosa, ATCC 25619; read-out: MIC
Summary of the method: as §1

[11] = tested on: Stenotrophomonas maltophilia; experiment: Antimicrobial activity against Stenotrophomonas maltophilia ATCC 13637 after 18 to 24 hrs by alamar blue assay; assay type: functional; settings: Stenotrophomonas maltophilia, ATCC 13637; read-out: MIC
Summary of the method: as §1

SMILES	MIC [1] [µg/mL]	MIC [2] [µg/mL]	MIC [3] [µg/mL]	MIC [4] [µg/mL]	MIC [5] [µg/mL]	MIC [6] [µg/mL]	MIC [7] [µg/mL]	MIC [8] [µg/mL]	MIC [9] [µg/mL]	MIC [10] [µg/mL]	MIC [11] [µg/mL]
Cc1ccc(NS(=O)(=O)c2ccc3c(c2)NCC(C)C(=O)S3)c(Br)c1 (stereo unspecified)	2 (≈ 4.53 µM)	> 64	> 64	> 256	> 256	8 (≈ 18.1 µM)	< 0.03	> 256	16 (≈ 36.3 µM)	> 256	> 256
O=C(Nc1cc(Cl)ccc1Cl)c1cc(Br)cc(Br)c1O	1 (≈ 2.27 µM)	0.5 (≈ 1.14 µM)	0.5 (≈ 1.14 µM)	16 (≈ 36.4 µM)	8 (≈ 18.2 µM)	1 (≈ 2.27 µM)	< 0.03	16 (≈ 36.4 µM)	0.5 (≈ 1.14 µM)	16 (≈ 36.4 µM)	16 (≈ 36.4 µM)
CCCc1cc(O)nc(N2NC(C)=CC2NC(=O)c2ccccc2)n1 (stereo unspecified)	2 (≈ 5.89 µM)	0.25 (≈ 0.737 µM)	8 (≈ 23.6 µM)	> 256	> 256	8 (≈ 23.6 µM)	0.25 (≈ 0.737 µM)	> 256	8 (≈ 23.6 µM)	> 256	> 256
CCCc1ccc(C)c(Oc2ccc(Cl)cc2NC(=O)c2cc(Cl)cc(Br)c2O)c1	0.25 (≈ 0.491 µM)	0.5 (≈ 0.982 µM)	0.06 (≈ 0.118 µM)	16 (≈ 31.4 µM)	8 (≈ 15.7 µM)	0.125 (≈ 0.245 µM)	< 0.03	16 (≈ 31.4 µM)	0.06 (≈ 0.118 µM)	16 (≈ 31.4 µM)	16 (≈ 31.4 µM)
CCC1Sc2ccc(S(=O)(=O)Nc3ccc(C)cc3C)cc2NC1=O (stereo unspecified)	1 (≈ 2.66 µM)	> 64	> 64	> 256	> 256	8 (≈ 21.2 µM)	< 0.03	> 256	4 (≈ 10.6 µM)	> 256	> 256
O=C(Nc1nnc(-c2ccc(F)cc2)o1)c1cccc(Cl)c1	1 (≈ 3.15 µM)	0.5 (≈ 1.57 µM)	4 (≈ 12.6 µM)	> 256	> 256	0.5 (≈ 1.57 µM)	0.5 (≈ 1.57 µM)	> 256	1 (≈ 3.15 µM)	> 256	> 256
Cc1c(CC(=O)N[C@@H](C(=O)O)C(C)C)c(=O)oc2c(C)c3occ(-c4ccc(Cl)cc4)c3cc12	1.25 (≈ 2.59 µM)	1 (≈ 2.07 µM)	2.5 (≈ 5.19 µM)	> 256	> 256	1.25 (≈ 2.59 µM)	> 64	> 256	2.5 (≈ 5.19 µM)	> 256	> 256
O=C1c2cccc3cccc(c23)C(=O)N1CCN1CCN(CCc2ccccc2)CC1	1 (≈ 2.42 µM)	4 (≈ 9.67 µM)	0.5 (≈ 1.21 µM)	> 256	> 256	1 (≈ 2.42 µM)	4 (≈ 9.67 µM)	> 256	16 (≈ 38.7 µM)	> 256	> 256
Cc1c(CC(=O)N2CCC[C@H]2C(=O)O)c(=O)oc2c(C)c3occ(-c4ccc(F)cc4)c3cc12	0.6 (≈ 1.29 µM)	1 (≈ 2.16 µM)	0.6 (≈ 1.29 µM)	> 256	> 256	1.25 (≈ 2.7 µM)	> 64	> 256	0.6 (≈ 1.29 µM)	> 256	> 256
CCC1Sc2ccc(S(=O)(=O)Nc3c(C)cc(C)cc3C)cc2NC1=O (stereo unspecified)	2 (≈ 5.12 µM)	> 64	> 64	> 256	> 256	64 (≈ 164 µM)	< 0.03	> 256	32 (≈ 81.9 µM)	> 256	> 256
COc1ccccc1N1C(=O)c2cc([N+](=O)[O-])cc3cc([N+](=O)[O-])cc(c23)C1=O	1.25 (≈ 3.18 µM)	4 (≈ 10.2 µM)	0.3 (≈ 0.763 µM)	> 256	> 256	2.5 (≈ 6.36 µM)	4 (≈ 10.2 µM)	> 256	2.5 (≈ 6.36 µM)	> 256	> 256
Cc1c(CC(=O)N2CCC(C(=O)O)CC2)c(=O)oc2c(C)c3occ(-c4ccc(F)cc4)c3cc12	2.5 (≈ 5.24 µM)	1 (≈ 2.09 µM)	2.5 (≈ 5.24 µM)	> 256	> 256	1.25 (≈ 2.62 µM)	> 64	> 256	2.5 (≈ 5.24 µM)	> 256	> 256
O=C1c2ccc([N+](=O)[O-])c3c([N+](=O)[O-])ccc(c23)C(=O)N1c1ccccc1	2.5 (≈ 6.88 µM)	4 (≈ 11 µM)	1.25 (≈ 3.44 µM)	> 256	> 256	2.5 (≈ 6.88 µM)	4 (≈ 11 µM)	> 256	1.25 (≈ 3.44 µM)	> 256	> 256
O=C(Nc1nnc(-c2ccc(F)cc2)o1)c1cccc(Br)c1	2 (≈ 5.52 µM)	0.5 (≈ 1.38 µM)	1 (≈ 2.76 µM)	> 256	> 256	0.5 (≈ 1.38 µM)	0.5 (≈ 1.38 µM)	> 256	1 (≈ 2.76 µM)	> 256	> 256
CCC1Sc2ccc(S(=O)(=O)Nc3cc(Cl)ccc3C)cc2NC1=O (stereo unspecified)	4 (≈ 10.1 µM)	> 64	16 (≈ 40.3 µM)	> 256	> 256	> 64	< 0.03	> 256	16 (≈ 40.3 µM)	> 256	> 256
Cn1c(/C=C/c2ccc([N+](=O)[O-])o2)nc2ccccc2c1=O	1 (≈ 3.36 µM)	1 (≈ 3.36 µM)	0.5 (≈ 1.68 µM)	> 256	16 (≈ 53.8 µM)	2 (≈ 6.73 µM)	< 0.03	> 256	1 (≈ 3.36 µM)	2 (≈ 6.73 µM)	> 256
O=C(Nc1nnc(-c2ccc(Cl)cc2)o1)c1cccc(C(F)(F)F)c1	1 (≈ 2.72 µM)	0.5 (≈ 1.36 µM)	0.125 (≈ 0.34 µM)	> 256	> 256	0.5 (≈ 1.36 µM)	0.5 (≈ 1.36 µM)	> 256	0.125 (≈ 0.34 µM)	> 256	> 256
O=C(Nc1cccc(Cl)c1)c1cc(Br)cc(Br)c1O	2 (≈ 4.93 µM)	0.5 (≈ 1.23 µM)	8 (≈ 19.7 µM)	16 (≈ 39.5 µM)	8 (≈ 19.7 µM)	2 (≈ 4.93 µM)	< 0.03	16 (≈ 39.5 µM)	2 (≈ 4.93 µM)	16 (≈ 39.5 µM)	16 (≈ 39.5 µM)
CCc1ccccc1NS(=O)(=O)c1ccc2c(c1)NCC(C)C(=O)S2 (stereo unspecified)	2 (≈ 5.31 µM)	> 64	> 64	> 256	> 256	2 (≈ 5.31 µM)	< 0.03	> 256	4 (≈ 10.6 µM)	> 256	> 256
CCCc1cc(O)nc(N2NC(C)=CC2NC(=O)c2cccs2)n1 (stereo unspecified)	1 (≈ 2.89 µM)	0.25 (≈ 0.724 µM)	1 (≈ 2.89 µM)	> 256	> 256	1 (≈ 2.89 µM)	0.25 (≈ 0.724 µM)	> 256	1 (≈ 2.89 µM)	> 256	> 256
O=c1c2ccccc2nc(/C=C/c2ccc([N+](=O)[O-])o2)n1CCCO	2 (≈ 5.86 µM)	1 (≈ 2.93 µM)	2 (≈ 5.86 µM)	> 256	16 (≈ 46.9 µM)	2 (≈ 5.86 µM)	< 0.03	> 256	2 (≈ 5.86 µM)	2 (≈ 5.86 µM)	> 256
